Laboratory results published in publication PMC3607822 (The Journal of General Physiology, 2013).
Numbering of substitutions follows the chain as printed. Where two headings read alike, the source gives them in different places.

Key:
GST fusion A3N7R-A = GST fusion A3N7R-A (Homo sapiens, UniProt Q16281, R101A/R103A/R72A/R75A/R81A/R82A/R86A); experiment: In vitro PIP3-agarose bead pull-down, A3N7R-A; assay type: binding; details: PIP3-agarose beads, anti-GST immunoblot; compared with A3N
Outline: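 Recombinant GST fusions of channel fragments expressed in E. coli and purified; soluble fraction kept after 20,000 g, 4°C, 30 min. Protein (2 µg/ml) rocked with PIP3- or control agarose beads, 2 h, 4°C, in 10 mM Hepes pH 7.4, 50 mM NaCl, 2 mM EDTA, 0.25% Triton X-100, 0.25% NP-40. Five washes, elution in sample buffer, reducing SDS gel, anti-GST (1:2,000, overnight) immunoblot, chemiluminescence; […].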

[1] = target: T1, heteromeric CNGA3+CNGB3 channels (Homo sapiens, UniProt Q16281+Q9NQW8); experiment: Inside-out patch clamp, heteromeric CNGA3+CNGB3; assay type: biochemical; details: for EC50: read-out: K1/2 cGMP
T1 sequence (Q16281 1-694): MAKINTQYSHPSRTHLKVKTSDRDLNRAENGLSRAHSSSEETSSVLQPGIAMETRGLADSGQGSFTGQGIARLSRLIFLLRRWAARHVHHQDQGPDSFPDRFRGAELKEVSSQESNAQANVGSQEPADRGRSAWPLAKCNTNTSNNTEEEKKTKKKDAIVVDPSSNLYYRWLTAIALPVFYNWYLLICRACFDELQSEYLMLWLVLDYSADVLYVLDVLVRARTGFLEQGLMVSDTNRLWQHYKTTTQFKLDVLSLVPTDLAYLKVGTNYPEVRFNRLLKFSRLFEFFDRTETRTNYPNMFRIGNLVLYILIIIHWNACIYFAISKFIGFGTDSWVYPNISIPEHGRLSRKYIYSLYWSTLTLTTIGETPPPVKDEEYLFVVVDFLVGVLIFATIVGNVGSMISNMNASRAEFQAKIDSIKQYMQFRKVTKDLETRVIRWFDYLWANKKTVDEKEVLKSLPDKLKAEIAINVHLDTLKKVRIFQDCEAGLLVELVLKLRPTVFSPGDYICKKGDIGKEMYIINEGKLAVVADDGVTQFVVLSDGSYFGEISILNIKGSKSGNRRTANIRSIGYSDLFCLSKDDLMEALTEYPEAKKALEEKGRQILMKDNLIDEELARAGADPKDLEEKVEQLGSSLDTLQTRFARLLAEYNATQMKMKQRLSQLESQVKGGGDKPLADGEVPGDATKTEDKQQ
T1 sequence (Q9NQW8 1-809): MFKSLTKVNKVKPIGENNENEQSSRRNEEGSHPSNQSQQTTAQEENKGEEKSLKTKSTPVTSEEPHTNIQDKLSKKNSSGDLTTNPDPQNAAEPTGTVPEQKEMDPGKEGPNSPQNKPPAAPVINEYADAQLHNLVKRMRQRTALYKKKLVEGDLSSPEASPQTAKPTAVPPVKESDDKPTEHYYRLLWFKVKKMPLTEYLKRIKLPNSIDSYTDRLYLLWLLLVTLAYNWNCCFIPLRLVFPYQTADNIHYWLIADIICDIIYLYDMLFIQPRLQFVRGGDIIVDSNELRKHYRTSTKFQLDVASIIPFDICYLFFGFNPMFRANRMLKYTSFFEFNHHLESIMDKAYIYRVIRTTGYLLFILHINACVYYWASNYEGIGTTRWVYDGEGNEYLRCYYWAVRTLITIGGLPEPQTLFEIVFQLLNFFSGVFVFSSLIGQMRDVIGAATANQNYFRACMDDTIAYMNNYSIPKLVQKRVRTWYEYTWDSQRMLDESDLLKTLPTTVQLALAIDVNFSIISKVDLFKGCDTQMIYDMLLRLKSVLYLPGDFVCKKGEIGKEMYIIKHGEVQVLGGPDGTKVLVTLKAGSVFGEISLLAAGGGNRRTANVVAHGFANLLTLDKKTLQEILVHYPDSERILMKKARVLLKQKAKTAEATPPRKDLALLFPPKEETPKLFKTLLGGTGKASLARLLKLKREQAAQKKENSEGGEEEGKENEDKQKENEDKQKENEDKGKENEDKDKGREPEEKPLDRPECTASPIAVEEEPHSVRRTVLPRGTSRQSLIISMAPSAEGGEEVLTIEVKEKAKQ

CNGA1 homomeric channels = CNGA1 homomeric channels (Bos taurus, UniProt Q00194); experiment: Inside-out patch clamp, homomeric CNGA1; assay type: biochemical, bovine; details: PIP3 or PIP2 application
CNGA1 homomeric channels, sequence (Q00194 whole entry): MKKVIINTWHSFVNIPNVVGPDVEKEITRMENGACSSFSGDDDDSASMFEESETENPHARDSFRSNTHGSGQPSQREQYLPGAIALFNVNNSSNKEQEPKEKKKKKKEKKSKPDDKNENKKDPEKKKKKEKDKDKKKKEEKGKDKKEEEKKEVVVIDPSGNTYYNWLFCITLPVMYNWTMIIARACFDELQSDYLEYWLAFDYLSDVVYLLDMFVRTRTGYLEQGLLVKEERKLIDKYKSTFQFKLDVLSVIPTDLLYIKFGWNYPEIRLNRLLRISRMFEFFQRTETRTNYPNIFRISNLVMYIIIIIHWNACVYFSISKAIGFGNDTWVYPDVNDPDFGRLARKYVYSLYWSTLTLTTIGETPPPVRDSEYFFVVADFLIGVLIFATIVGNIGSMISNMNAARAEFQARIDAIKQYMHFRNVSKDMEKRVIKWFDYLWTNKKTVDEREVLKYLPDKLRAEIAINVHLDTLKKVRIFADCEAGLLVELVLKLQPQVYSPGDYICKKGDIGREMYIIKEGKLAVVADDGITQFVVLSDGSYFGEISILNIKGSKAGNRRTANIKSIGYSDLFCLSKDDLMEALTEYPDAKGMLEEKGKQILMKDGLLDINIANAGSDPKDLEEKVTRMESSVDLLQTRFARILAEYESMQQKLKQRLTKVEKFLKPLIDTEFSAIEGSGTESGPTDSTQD

[2] = target: T2, CNGA3 P99L, A105P (PA-LP) channels (Homo sapiens, UniProt Q16281, A105P/P99L); experiment: Inside-out patch clamp, CNGA3 P99L, A105P; assay type: biochemical; details: for EC50: read-out: K1/2 cGMP
T2 sequence (Q16281 1-694 P99L/A105P): T1 sequence (Q16281 1-694) with P99L, A105P

[3] = target: CNGA3 ΔN (51-107), 613X channels (Homo sapiens, UniProt Q16281, DEL51-107); experiment: Inside-out patch clamp, CNGA3 ΔN; assay type: biochemical
[4] = target: CNGA3 N5R-A, 613X channels (Homo sapiens, UniProt Q16281, R72A/R75A/R81A/R82A/R86A); experiment: Inside-out patch clamp, CNGA3 N5R-A, 613X; assay type: biochemical
[5] = mean, after 1 µM PIP3 or 10 µM PIP2
[6] = representative patch, after PIP3 or PIP2
[7] = representative patch, 1 µM PIP3
[8] = representative patch, before PIP2
[9] = representative patch, before PIP3
[10] = read-out: K1/2 cGMP, +80 mV, no PIPn

phosphatidylinositol (3,4,5)-trisphosphate [PIP3]
in vitro PIP3 binding (GST fusion A3N7R-A): attenuated binding to PIP3 beads | fold shift of K1/2 cGMP to higher concentration ([1]; 1 µM PIP3): ~1.5 fold | effect on currents elicited by 5 µM cGMP ([1]; 1 µM PIP3 or 10 µM PIP2): attenuated the currents | Imax cAMP/cGMP after phosphoinositide ([1]; after PIP2 or PIP3 application): 0.30 ± 0.03 | Hill coefficient h after phosphoinositide [1, 5]: 1.6 | K1/2 cGMP after phosphoinositide [1, 5]: 20.8 ± 1.4 µM | Hill coefficient h after phosphoinositide [1, 6]: 2.0 | K1/2 cGMP after phosphoinositide [1, 6]: 26.5 µM | Imax cGMP compared with initial values ([1]; saturating cGMP, after 1 µM PIP3 or 10 µM PIP2): 95.4 ± 2.8% | effect on relative cAMP efficacy (CNGA1 homomeric channels): decreased relative cAMP efficacy | Hill coefficient h after phosphoinositide ([2]; after PIP3 or PIP2 application): 1.8 | K1/2 cGMP after phosphoinositide ([2]; after PIP3 or PIP2 application): 9.4 ± 0.9 µM | Hill coefficient h after PIP3 [2, 7]: 1.7 | K1/2 cGMP after PIP3 [2, 7]: 11.4 µM

Nc1nc2c(ncn2[C@@H]2O[C@@H]3COP(=O)(O)O[C@H]3[C@H]2O)c(=O)[nH]1 [cGMP, cyclic guanosine monophosphate]
Hill coefficient h ([1]; mean, before PIPn): 1.9 | EC50 ([1]; mean, before PIPn): 13.5 ± 0.6 µM | EC50 [1, 8]: 12.8 µM | EC50 [1, 9]: 16.1 µM | Hill coefficient h [1, 8]: 1.8 | Hill coefficient h [1, 9]: 2.05 | Hill coefficient ([3]; cGMP activation): 1.90 ± 0.06 (4) | EC50 [3, 10]: 11.1 ± 2.28 µM | Hill coefficient ([4]; cGMP activation): 1.71 ± 0.05 (8) | EC50 [4, 10]: 16.7 ± 0.98 µM | EC50 ([2]; +80 mV, no PIPn): 5.3 ± 0.18 µM | EC50 [2, 9]: 5.7 µM | Hill coefficient h [2, 9]: 1.7 | Po max cGMP ([2]; saturating cGMP): 0.95 ± 0.01 (4)
